Assay results published in the M2OR odorant receptor database.

How the values were obtained:
Settings in all cases: stereoisomer not certain
[1] = molecular target: T1, OR52I1 (Homo sapiens) (UniProt Q8NGK6)
T1 sequence (whole entry): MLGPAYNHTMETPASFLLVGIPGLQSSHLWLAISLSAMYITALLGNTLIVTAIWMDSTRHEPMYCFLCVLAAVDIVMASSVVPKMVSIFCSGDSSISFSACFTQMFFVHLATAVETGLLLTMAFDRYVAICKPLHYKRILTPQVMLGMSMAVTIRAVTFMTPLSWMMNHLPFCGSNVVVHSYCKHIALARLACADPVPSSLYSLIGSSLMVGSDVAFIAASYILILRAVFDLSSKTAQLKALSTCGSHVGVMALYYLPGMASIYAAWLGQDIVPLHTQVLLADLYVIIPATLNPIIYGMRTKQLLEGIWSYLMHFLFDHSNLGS
Summary of the method: (§1)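 Assay methods differ from source to source, frequently being transient luciferase assays in mammalian cell lines. For each receptor–molecule pair, the label responsive (active) applies when the original authors judged the measured signal statistically different from baseline, and non-responsive (inactive) applies otherwise.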

[2] = molecular target: T2, OR52I2 (Homo sapiens) (UniProt Q8NH67)
T2 sequence (whole entry): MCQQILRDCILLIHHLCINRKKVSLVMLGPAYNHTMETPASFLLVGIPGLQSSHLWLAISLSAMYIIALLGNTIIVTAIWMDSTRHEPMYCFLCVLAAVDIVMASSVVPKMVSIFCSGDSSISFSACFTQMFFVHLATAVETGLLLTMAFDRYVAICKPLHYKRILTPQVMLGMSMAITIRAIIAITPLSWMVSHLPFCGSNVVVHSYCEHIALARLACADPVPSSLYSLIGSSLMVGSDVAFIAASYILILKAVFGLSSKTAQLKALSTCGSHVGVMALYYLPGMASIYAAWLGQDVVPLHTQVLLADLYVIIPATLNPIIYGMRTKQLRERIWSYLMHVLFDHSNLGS
Summary of the method: as §1

[3] = molecular target: OR52J3 (Homo sapiens) (UniProt Q8NH60)
Sequence of OR52J3 (Homo sapiens) (Q8NH60 whole entry): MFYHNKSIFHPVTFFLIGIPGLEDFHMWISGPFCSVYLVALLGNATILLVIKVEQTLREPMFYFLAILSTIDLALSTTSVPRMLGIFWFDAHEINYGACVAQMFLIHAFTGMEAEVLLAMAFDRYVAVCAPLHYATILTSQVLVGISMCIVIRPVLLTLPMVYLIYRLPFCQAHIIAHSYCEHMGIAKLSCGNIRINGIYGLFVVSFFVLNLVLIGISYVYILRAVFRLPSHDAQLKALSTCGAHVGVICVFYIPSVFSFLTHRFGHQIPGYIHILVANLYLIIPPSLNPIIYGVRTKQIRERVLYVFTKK
Summary of the method: as §1

[4] = molecular target: T3, OR52K1 (Homo sapiens) (UniProt Q8NGK4)
T3 sequence (whole entry): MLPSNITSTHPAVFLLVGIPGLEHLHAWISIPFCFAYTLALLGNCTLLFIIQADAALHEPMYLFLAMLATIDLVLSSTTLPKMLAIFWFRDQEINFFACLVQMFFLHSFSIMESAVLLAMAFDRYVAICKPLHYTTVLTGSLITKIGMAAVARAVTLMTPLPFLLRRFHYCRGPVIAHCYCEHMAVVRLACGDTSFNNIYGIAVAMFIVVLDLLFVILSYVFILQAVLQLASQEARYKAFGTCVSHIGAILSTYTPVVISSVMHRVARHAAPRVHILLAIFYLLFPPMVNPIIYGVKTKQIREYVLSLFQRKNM
Summary of the method: as §1

[5] = molecular target: T4, OR52K2 (Homo sapiens) (UniProt Q8NGK3)
T4 sequence (whole entry): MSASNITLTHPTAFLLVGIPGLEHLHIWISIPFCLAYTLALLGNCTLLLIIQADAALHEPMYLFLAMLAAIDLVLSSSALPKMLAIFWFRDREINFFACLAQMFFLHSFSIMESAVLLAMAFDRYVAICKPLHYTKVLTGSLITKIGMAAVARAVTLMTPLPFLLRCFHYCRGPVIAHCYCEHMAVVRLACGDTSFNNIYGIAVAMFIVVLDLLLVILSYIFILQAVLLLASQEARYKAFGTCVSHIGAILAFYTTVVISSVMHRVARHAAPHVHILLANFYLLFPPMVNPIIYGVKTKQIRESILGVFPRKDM
Summary of the method: as §1

[6] = molecular target: T5, OR52L1 (Homo sapiens) (UniProt Q8NGH7)
T5 sequence (whole entry): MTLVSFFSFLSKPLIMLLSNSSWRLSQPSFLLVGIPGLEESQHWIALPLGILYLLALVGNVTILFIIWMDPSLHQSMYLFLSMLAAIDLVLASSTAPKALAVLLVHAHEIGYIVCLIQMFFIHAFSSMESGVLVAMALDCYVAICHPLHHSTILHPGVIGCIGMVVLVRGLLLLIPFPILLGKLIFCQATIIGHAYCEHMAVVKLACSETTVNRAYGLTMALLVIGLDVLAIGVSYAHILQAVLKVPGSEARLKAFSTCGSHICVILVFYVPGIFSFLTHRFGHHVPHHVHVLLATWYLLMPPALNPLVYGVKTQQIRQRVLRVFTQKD
Summary of the method: as §1

[7] = molecular target: T6, OR52M1 (Homo sapiens) (UniProt Q8NGK5)
T6 sequence (whole entry): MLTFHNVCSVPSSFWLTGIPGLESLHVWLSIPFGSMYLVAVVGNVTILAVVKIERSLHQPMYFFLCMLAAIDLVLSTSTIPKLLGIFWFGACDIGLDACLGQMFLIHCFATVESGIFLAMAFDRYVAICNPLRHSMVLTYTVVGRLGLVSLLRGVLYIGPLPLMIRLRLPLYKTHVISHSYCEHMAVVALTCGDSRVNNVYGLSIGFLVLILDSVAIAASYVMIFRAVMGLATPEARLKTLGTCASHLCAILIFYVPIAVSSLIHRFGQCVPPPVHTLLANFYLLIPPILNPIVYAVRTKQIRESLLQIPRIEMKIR
Summary of the method: as §1

[8] = molecular target: T7, OR52N1 (Homo sapiens) (UniProt Q8NH53)
T7 sequence (whole entry): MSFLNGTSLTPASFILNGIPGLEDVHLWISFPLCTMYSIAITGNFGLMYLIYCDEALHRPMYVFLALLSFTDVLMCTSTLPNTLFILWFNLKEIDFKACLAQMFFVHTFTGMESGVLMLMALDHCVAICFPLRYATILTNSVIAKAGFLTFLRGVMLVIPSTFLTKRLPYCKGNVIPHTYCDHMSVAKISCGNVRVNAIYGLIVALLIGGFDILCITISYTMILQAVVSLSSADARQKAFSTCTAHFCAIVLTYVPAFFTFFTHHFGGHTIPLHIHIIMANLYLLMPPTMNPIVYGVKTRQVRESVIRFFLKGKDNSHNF
Summary of the method: as §1

[9] = molecular target: T8, OR52N2 (Homo sapiens) (UniProt Q8NGI0)
T8 sequence (whole entry): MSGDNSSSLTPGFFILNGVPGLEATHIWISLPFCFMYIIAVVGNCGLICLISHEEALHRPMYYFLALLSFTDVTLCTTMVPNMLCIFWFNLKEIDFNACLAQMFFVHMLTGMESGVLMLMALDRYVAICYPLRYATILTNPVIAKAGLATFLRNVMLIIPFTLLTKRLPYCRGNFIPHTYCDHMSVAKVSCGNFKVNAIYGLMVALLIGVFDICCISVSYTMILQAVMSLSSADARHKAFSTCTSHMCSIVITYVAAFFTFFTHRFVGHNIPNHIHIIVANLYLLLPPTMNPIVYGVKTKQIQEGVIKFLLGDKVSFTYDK
Summary of the method: as §1

[10] = molecular target: T9, OR52N4 (Homo sapiens) (UniProt Q8NGI2)
T9 sequence (whole entry): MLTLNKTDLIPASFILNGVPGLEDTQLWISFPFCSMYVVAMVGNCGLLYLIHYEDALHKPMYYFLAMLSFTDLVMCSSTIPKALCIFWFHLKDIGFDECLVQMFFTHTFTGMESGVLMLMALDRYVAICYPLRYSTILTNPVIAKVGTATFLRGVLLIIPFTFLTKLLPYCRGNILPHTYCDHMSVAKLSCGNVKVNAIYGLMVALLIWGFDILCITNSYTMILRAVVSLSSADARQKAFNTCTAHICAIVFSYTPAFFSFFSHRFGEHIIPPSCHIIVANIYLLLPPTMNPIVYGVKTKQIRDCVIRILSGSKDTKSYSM
Summary of the method: as §1

[11] = molecular target: T10, OR52N5 (Homo sapiens) (UniProt Q8NH56)
T10 sequence (whole entry): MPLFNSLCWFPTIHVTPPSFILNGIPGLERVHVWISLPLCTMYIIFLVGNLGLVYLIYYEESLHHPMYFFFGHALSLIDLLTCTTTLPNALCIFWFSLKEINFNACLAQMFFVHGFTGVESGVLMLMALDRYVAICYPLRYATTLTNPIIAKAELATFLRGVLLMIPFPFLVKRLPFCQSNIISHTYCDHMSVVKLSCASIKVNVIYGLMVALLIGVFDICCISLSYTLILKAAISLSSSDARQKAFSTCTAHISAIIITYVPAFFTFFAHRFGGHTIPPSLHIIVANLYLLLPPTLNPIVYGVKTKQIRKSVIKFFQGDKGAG
Summary of the method: as §1

[12] = molecular target: T11, OR52R1 (Homo sapiens) (UniProt Q8NGF1)
T11 sequence (whole entry): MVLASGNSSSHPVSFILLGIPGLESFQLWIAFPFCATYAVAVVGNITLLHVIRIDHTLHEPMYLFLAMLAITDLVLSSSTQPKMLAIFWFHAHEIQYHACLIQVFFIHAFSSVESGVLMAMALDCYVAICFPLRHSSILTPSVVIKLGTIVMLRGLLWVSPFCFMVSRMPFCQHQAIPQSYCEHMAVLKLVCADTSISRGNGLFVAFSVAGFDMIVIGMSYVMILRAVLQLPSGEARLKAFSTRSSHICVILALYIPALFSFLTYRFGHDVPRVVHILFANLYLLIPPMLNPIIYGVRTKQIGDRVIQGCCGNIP
Summary of the method: as §1

[13] = molecular target: T12, OR52W1 (Homo sapiens) (UniProt Q6IF63)
T12 sequence (whole entry): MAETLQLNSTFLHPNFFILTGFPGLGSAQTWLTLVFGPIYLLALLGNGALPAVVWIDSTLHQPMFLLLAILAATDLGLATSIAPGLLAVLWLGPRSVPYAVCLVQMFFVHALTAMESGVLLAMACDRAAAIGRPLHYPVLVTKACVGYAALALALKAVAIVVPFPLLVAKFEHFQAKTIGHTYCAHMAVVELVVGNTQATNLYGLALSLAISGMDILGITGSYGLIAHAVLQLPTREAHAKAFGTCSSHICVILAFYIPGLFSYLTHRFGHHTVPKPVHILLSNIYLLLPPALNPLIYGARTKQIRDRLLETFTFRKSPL
Summary of the method: as §1

[14] = molecular target: T13, OR56A1 (Homo sapiens) (UniProt Q8NGH5)
T13 sequence (whole entry): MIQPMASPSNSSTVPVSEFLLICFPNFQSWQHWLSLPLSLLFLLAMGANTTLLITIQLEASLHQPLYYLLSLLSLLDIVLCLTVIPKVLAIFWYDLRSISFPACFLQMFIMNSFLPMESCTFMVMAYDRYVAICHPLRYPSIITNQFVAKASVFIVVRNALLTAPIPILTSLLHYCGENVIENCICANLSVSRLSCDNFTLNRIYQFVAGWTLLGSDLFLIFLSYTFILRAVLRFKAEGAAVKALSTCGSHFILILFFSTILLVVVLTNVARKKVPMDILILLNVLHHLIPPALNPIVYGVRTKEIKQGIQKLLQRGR
Summary of the method: as §1

[15] = molecular target: T14, OR56A3 (Homo sapiens) (UniProt Q8NH54)
T14 sequence (whole entry): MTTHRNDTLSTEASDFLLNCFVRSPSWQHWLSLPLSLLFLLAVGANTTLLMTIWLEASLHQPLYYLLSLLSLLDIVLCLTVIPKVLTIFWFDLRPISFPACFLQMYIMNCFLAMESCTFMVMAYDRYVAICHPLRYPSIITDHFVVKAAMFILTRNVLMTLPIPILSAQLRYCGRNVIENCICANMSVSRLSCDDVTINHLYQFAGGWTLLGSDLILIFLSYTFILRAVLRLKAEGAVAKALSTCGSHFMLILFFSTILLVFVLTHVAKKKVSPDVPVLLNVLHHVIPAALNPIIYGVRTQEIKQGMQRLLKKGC
Summary of the method: as §1

[16] = molecular target: T15, OR56A4 (Homo sapiens) (UniProt Q8NGH8)
T15 sequence (whole entry): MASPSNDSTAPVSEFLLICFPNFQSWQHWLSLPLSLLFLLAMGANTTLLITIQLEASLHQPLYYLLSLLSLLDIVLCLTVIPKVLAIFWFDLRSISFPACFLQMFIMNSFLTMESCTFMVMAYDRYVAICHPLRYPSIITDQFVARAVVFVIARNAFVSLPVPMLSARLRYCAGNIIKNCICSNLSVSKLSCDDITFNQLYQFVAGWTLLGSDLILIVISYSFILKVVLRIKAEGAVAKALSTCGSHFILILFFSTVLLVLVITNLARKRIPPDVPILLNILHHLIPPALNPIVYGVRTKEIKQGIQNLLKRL
Summary of the method: as §1

[17] = molecular target: T16, OR56A5 (Homo sapiens) (UniProt P0C7T3)
T16 sequence (whole entry): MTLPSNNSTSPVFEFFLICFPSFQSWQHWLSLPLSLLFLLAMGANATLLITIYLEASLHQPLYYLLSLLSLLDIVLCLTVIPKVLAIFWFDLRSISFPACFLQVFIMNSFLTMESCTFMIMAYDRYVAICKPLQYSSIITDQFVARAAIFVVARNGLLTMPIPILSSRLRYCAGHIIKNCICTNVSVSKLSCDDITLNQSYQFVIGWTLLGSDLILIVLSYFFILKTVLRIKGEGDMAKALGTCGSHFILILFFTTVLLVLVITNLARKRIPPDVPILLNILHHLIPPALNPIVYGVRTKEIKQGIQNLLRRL
Summary of the method: as §1

[18] = molecular target: T17, OR56B1 (Homo sapiens) (UniProt Q8NGI3)
T17 sequence (whole entry): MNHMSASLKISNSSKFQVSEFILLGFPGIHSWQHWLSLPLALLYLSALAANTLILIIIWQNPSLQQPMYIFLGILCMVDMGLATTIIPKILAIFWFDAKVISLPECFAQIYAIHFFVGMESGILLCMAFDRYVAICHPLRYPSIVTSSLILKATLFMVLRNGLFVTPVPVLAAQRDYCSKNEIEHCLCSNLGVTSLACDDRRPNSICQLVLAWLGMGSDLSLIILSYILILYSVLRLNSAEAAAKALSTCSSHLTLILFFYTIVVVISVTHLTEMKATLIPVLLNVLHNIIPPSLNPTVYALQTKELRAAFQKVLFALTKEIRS
Summary of the method: as §1

Measured: odorant receptor agonist call

CCCCCC(=O)C(C)C(C)=O (stereo not drawn)
inactive: [1] | [2] | [3] | [4] | [5] | [6] | [7] | [8] | [9] | [10] | [11] | [12] | [13] | [14] | [15] | [16] | [17] | [18]
